The text below walks through data of ChEMBL document CHEMBL1153564 (Antimicrob Agents Chemother, 2008).

Series [1] deals with Candida albicans. Put plainly: Antifungal activity against Candida albicans K-1 infected in neutropenic ICR/Swiss mouse candidiasis model assessed as suppression of fungal regrowth at 20 mg/kg, ip administered 2 hrs postinfection as single dose by time-kill assay. It is filed as functional, organism-based. Set-up: dose 20 mg/kg. The gist of the method: (§1)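 Single ip dose (20, 5 or 1.25 mg/kg) given 2 h after iv infection of neutropenic mice with K-1. Three treated and three control mice were sampled at intervals over 96 h for kidney CFU. PAFE is the time for treated burden to rise 1 log10 after serum levels fall below MIC, minus the same time in controls. Free drug was taken as 1%.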

Series [2] concerns Candida albicans. Nature of the series: Antifungal activity against Candida albicans K-1 infected in neutropenic ICR/Swiss mouse candidiasis model assessed as dose required to maintain […] of 3.90 +/- 0.15 log10CFU per kidney administered intraperitoneally every 48 hrs up to 4 days measured per 96 hrs. It is filed as functional. An outline of the steps:
(§2)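 Neutropenic mice were infected iv with C. albicans K-1 2 h before therapy. Total doses of 1.25, 5, 20, 80 and 320 mg/kg/96 h were split into 1, 2, 4 or 6 ip doses (q96h, q48h, q24h, q16h), three mice per regimen. Effect is the log10 CFU/kidney relative to untreated controls at 96 h. Static and 1-log doses were taken from a Hill model fit.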

In a further series the test system is Serum. Nature of the series: Fraction unbound in Candida albicans K-1 infected neutropenic ICR/Swiss mouse serum at 20 mg/kg, ip administered 2 hrs postinfection as single dose measured after 12 hrs. The series is classed as ADME, organism-based. Set-up: dose 20 mg/kg, route intraperitoneal. The settings on record: in vivo.
Series [3] in a line: AUC (0 to infinity) in serum of neutropenic ICR/Swiss mouse candidiasis model at 20 mg/kg, ip by reverse-phase high-pressure liquid chromatography. Set-up: time infinity, dose 20 mg/kg, route intraperitoneal. It is filed as ADME, organism-based. An outline of the steps: (§3)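 Single ip dose in 0.2 ml to infected neutropenic mice. Serum from groups of three isoflurane-anaesthetised mice at 1, 4, 8, 12, 24 and 48 h, stored −80°C. Drug measured by reverse-phase HPLC with fluorescence detection against loratadine internal standard (calibration 10–50,000 ng/ml). Noncompartmental analysis; AUC by trapezoidal rule.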

For series [4], the system named is Nakaseomyces glabratus. Nature of the series: Antifungal activity against Candida glabrata 33609 assessed as partial growth inhibition after 24 hrs by CLSI end point method. The series is classed as functional. The settings on record: Nakaseomyces glabratus, 33609, 24 h. An outline of the steps:
(§4)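 CLSI M27-A2 broth dilution. Two end points read against the drug-free control well: partial inhibition (CLSI end point) and complete inhibition. Run in duplicate on four separate occasions; value is the mean. Drug stock in DMSO, diluted in 0.9% NaCl.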

Series [5] deals with Candida albicans. Nature of the series: Antifungal activity against Candida albicans K-1 infected in neutropenic ICR/Swiss mouse candidiasis model assessed as dose required for 1-log10 reduction in […] per kidney administered intraperitoneally every 24 hrs up to 4 days measured per 24 hrs. The series is classed as functional.
The subject of series [6] is Candida albicans. Nature of the series: Antifungal activity against Candida albicans after 24 hrs by broth microdilution method. It is filed as functional. On the technique in general: Broth dilution looks for growth in wells or tubes with falling amounts of substance.
Series [7] deals with Candida albicans. Put plainly: Antifungal activity against Candida albicans 98-17 assessed as partial growth inhibition after 24 hrs by CLSI end point method. It is filed as functional. To be noted: 98-17, 24 h. The gist of the method:
as §4

For series [8], the system named is Nakaseomyces glabratus. Put plainly: Antifungal activity against Candida glabrata 32930 assessed as complete growth inhibition after 24 hrs by CLSI end point method. The series is classed as functional. The settings on record: Nakaseomyces glabratus, 32930, 24 h. The gist of the method:
as §4

Series [9] has as its system Nakaseomyces glabratus. Nature of the series: Antifungal activity against Candida glabrata 570 assessed as partial growth inhibition after 24 hrs by CLSI end point method. To be noted: Nakaseomyces glabratus, 570, 24 h. The series is classed as functional. The gist of the method: (§5)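 Two end points were read against the drug-free control well: partial growth inhibition (the CLSI end point) and complete inhibition. Run in duplicate on four separate occasions; the value is the mean. Drug stock was made in DMSO and diluted in 0.9% NaCl.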

For series [10], the system named is Nakaseomyces glabratus. Nature of the series: Antifungal activity against Candida glabrata 32930 infected in neutropenic ICR/Swiss mouse candidiasis model assessed as fungal count per kidney administered 2 hrs postinfection measured up to 48 hrs. It is filed as functional. An outline of the steps:
(§6)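 Untreated neutropenic mice infected via the tail vein (inoculum about 6.1 log10 CFU/ml, 0.1 ml). Growth is the rise in kidney CFU over 48 h. Kidneys were homogenised, serially diluted 1:10 and plated on SDA for 24 h at 35°C. Mean of three mice.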

The test system of series [11] is Candida albicans. Nature of the series: Antifungal activity against Candida albicans K-1 infected in neutropenic ICR/Swiss mouse candidiasis model assessed as suppression of fungal regrowth at 5 mg/kg, ip administered 2 hrs postinfection as single dose by time-kill assay. It is filed as functional, organism-based. Set-up: dose 5 mg/kg. The gist of the method:
as §1

Series [12] relates to Nakaseomyces glabratus. Put plainly: Antifungal activity against Candida glabrata 5376 infected in neutropenic ICR/Swiss mouse candidiasis model assessed as dose required to maintain […] burden of 1.83 +/- 0.54 log10CFU per kidney administered intraperitoneally every 24 hrs up to 4 days measured per 24 hrs. The series is classed as functional.
The subject of series [13] is Candida albicans. Nature of the series: Antifungal activity against Candida albicans 98-17 infected in neutropenic ICR/Swiss mouse candidiasis model assessed as fungal count per kidney administered 2 hrs postinfection measured up to 48 hrs. The series is classed as functional. The gist of the method: as §6
Series [14] has as its system Nakaseomyces glabratus. Put plainly: Antifungal activity against Candida glabrata 513 assessed as complete growth inhibition after 24 hrs by CLSI end point method. The series is classed as functional. To be noted: Nakaseomyces glabratus, 513, 24 h. The gist of the method: as §5
The subject of series [15] is Candida albicans. Nature of the series: Antifungal activity against Candida albicans K-1 infected in neutropenic ICR/Swiss mouse candidiasis model assessed as reduction of […] in kidney at 5 mg/kg, ip administered 2 hrs postinfection as single dose measured within 1 to 4 hrs post dosing by time-kill assay. Set-up: dose 5 mg/kg. It is filed as functional, organism-based. An outline of the steps: as §1

The test system of series [16] is Nakaseomyces glabratus. Put plainly: Antifungal activity against Candida glabrata 5592 infected in neutropenic ICR/Swiss mouse candidiasis model assessed as dose required for 1-log10 reduction in […] per kidney administered intraperitoneally every 24 hrs up to 4 days measured per 24 hrs. It is filed as functional. The gist of the method: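 Neutropenic mouse disseminated candidiasis, with i.p. therapy starting 2 h after i.v. infection. Five total doses of 0.078–20 mg/kg/24 h were given q24h for 4 days, three mice per dose. Kidney CFU were counted at the end and compared with untreated controls. The dose giving a 1 log10 CFU/kidney reduction was derived from the sigmoid Hill dose–effect model.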

The subject of series [17] is Candida albicans. Nature of the series: Antifungal activity against Candida albicans 98-210 infected in neutropenic ICR/Swiss mouse candidiasis model assessed as fungal count per kidney administered 2 hrs postinfection measured up to 48 hrs. The series is classed as functional. An outline of the steps:
as §6

Series [18] is described as follows: AUC (0 to infinity) in serum of neutropenic ICR/Swiss mouse candidiasis model at 5 mg/kg, ip by reverse-phase high-pressure liquid chromatography. The series is classed as ADME, organism-based. Set-up: time infinity, dose 5 mg/kg, route intraperitoneal. The gist of the method:
as §3

Series [19] concerns Nakaseomyces glabratus. Nature of the series: Antifungal activity against Candida glabrata 5592 infected in neutropenic ICR/Swiss mouse candidiasis model assessed as dose required to maintain […] of 1.83 +/- 0.54 log10CFU per kidney administered intraperitoneally every 24 hrs up to 4 days measured per 24 hrs. It is filed as functional.
The subject of series [20] is Candida albicans. Nature of the series: Antifungal activity against Candida albicans K-1 infected in neutropenic ICR/Swiss mouse candidiasis model assessed as dose required for 1-log10 reduction in […] per kidney administered intraperitoneally once every 96 hrs measured per 96 hrs. It is filed as functional. The gist of the method: as §2
Series [21] has as its system Nakaseomyces glabratus. Nature of the series: Antifungal activity against Candida glabrata 5376 assessed as partial growth inhibition after 24 hrs by CLSI end point method. It is filed as functional. The settings on record: Nakaseomyces glabratus, 5376, 24 h. The gist of the method: as §5
Series [22] concerns Nakaseomyces glabratus. Nature of the series: Antifungal activity against Candida glabrata 33609 infected in neutropenic ICR/Swiss mouse candidiasis model assessed as fungal count per kidney administered 2 hrs postinfection measured up to 48 hrs. The series is classed as functional. The gist of the method:
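Female ICR/Swiss mice (23–27 g) made neutropenic with cyclophosphamide s.c. (150 mg/kg day −4, 100 mg/kg day −1, 100 mg/kg day +2). Infected by tail vein with 0.1 ml inoculum (~6.1 log10 CFU/ml). Kidneys of untreated mice were homogenised and plated on SDA for 24 h at 35°C. Growth over 48 h is given as log10 CFU/kidney.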

Structures are written as SMILES. Converted amounts (≈) assume the structure as drawn. The source made the active and inactive calls. Starred links: 1 amine or outer side, 2 acyl side, 3 side chain; linkers in the order of their positions; H or OH if unused. Positions of bridges follow the written chain, without caps; N, C: chain ends. Non-standard residues stand in square brackets, D forms with d. Residues, ends and D or L forms follow the SMILES beside them. *: point of attachment. pTerphenylCO(4''-OnC5H11) = CCCCCOc1ccc(-c2ccc(-c3ccc(C(=O)*)cc3)cc2)cc1; Orn(4R-OH,5R-OH) = O=C([C@H](C[C@@H](O)[C@@H](O)N[*:3])N[*:1])[*:2]; hTyr(3S-OH,4S-OH) = N[C@H](C(=O)O)[C@H](O)[C@@H](O)c1ccc(O)cc1; Pro(3S-OH,4S-Me) = C[C@H]1CN[C@H](C(=O)O)[C@H]1O; Hyp = O=C(O)[C@@H]1C[C@@H](O)CN1

Usually AUC(0-inf) stands for total exposure, with the tail of the curve extrapolated. A higher AUC(0-inf) goes with high exposure. In general, MIC refers to the smallest concentration in the dilution series that meets the test's criterion for growth inhibition. By MIC90 is commonly meant the lowest concentration that inhibits either 90% of growth or 90% of the strains tested, depending on the study. Turning to `CCCCCOc1ccc(-c2ccc(-c3ccc(C(=O)N[C@H]4C[C@@H](O)[C@@H](O)NC(=O)[C@@H]5[C@@H](O)[C@@H](C)CN5C(=O)[C@H]([C@@H](C)O)NC(=O)[C@H]([C@H](O)[C@@H](O)c5ccc(O)cc5)NC(=O)[C@@H]5C[C@@H](O)CN5C(=O)[C@H]([C@@H](C)O)NC4=O)cc3)cc2)cc1` [ANIDULAFUNGIN] ({pTerphenylCO(4''-OnC5H11)}-[Orn(4R-OH,5R-OH)]T[Hyp][hTyr(3S-OH,4S-OH)]T[Pro(3S-OH,4S-Me)]; lactam 1-C), the outcome in the series on Candida albicans [1], in the series on Candida albicans [11] and with Candida albicans [15] was Active. The Activity in the series with Candida albicans [2] turned out to be 5.01 mg/kg; in the series with Candida albicans [5], 2 mg/kg; with Nakaseomyces glabratus [12], 6.8 mg/kg; in the series on Nakaseomyces glabratus [16], 11.8 mg/kg; in the series on Nakaseomyces glabratus [19], 3.57 mg/kg; in the series on Candida albicans [20], 4.97 mg/kg. In addition, the Fu with Serum was determined as 1%. Also, the values for the AUC(0-inf) in series [3] and in series [18] were 382 µg·h/mL and 96 µg·h/mL, respectively. For the same compound, the MIC in the series with Nakaseomyces glabratus [4] stood at 0.03 µg/mL (≈ 0.0263 µM); in the series on Candida albicans [7], 0.03 µg/mL (≈ 0.0263 µM); in the series on Nakaseomyces glabratus [8], 0.12 µg/mL (≈ 0.105 µM); with Nakaseomyces glabratus [9] it was 0.03 µg/mL (≈ 0.0263 µM); in the series with Nakaseomyces glabratus [14], 0.12 µg/mL (≈ 0.105 µM); in the series with Nakaseomyces glabratus [21] it was 0.03 µg/mL (≈ 0.0263 µM). Further, the MIC90 in the series on Candida albicans [6] amounted to 0.06 µg/mL (≈ 0.0526 µM). Further, the log10cfu in the series on Nakaseomyces glabratus [10] stood at 1.29; with Candida albicans [13], 4.3; with Candida albicans [17], 3.5; with Nakaseomyces glabratus [22], 2.37.
